For data set [1], the species on record is Mus musculus. Kind of data set: Antagonist activity at NMDA receptor in Nras driven p53 deficient mouse HCC cell membranes assessed as decrease in Abcb1 protein expression levels by measuring [3H]-digoxin accumulation at 10 uM preincubated for 24 hrs followed by compound wash out and addition of [3H]-digoxin measured after 30 mins by scintillation counting method relative to control. Details: scale not given: the % may be the effect or the level left. The procedure, abridged:
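Nras p53−/− HCC cells (1 × 10⁵/well) were pretreated 24 h with or without 10 μM. They were then washed 3× in warm HBSS (choline chloride, pH 7.4) and incubated at 37 °C with probe in HBSS. Incubation was 30 min for [3H]-digoxin, 20 μM fluorescein or 10 μM sorafenib, and 5 min for [14C]-L-leucine or [14C]-D-glucose. Cells were washed ice-cold and lysed in 0.1 M NaOH. Read-out was scintillation, fluorescence or LC-MS/MS, normalized to protein.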

The test system of data set [2] is Mus musculus. Kind of data set: Toxicity in mouse assessed as behavioral changes at 10 mg/kg, ip administered as bolus dose. To be noted: in vivo. The format is organism-based.
For data set [3], the target named is Glutamate NMDA receptor; Grin1/Grin2b (Rattus norvegicus, UniProt P35439+Q00960). The data set can be described thus: Antagonist activity at recombinant rat GluN1a/GluN2B expressed in Xenopus laevis oocytes assessed as inhibition of glycine/glutamate-mediated current responses by two-electrode voltage clamp method. The class given is cell-based. The procedure, abridged: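 Xenopus oocytes were injected with rat GluN1 and GluN2A–D cRNA (1:2) and recorded 2–6 days later by TEVC at room temperature, −40 mV, in Ba2+-containing recording solution, pH 7.4. Currents were evoked by 100 μM glycine plus glutamate at 2–3× EC50: 10 μM for GluN2A, 3 μM for GluN2B and GluN2C, 1 μM for GluN2D. IC50 from Hill fits per oocyte; Ki estimated.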

The species named for data set [4] is Mus musculus. Kind of data set: Antagonist activity at NMDA receptor in Nras driven p53 deficient mouse HCC cell membranes assessed as potentiation of 10 uM sorafenib-mediated antiproliferative activity by measuring cell viability at 100 uM after 72 hrs by resazurin assay (reference value: […] +/- […]%).

For 1 molecule, Activity, IC50 and Ki results are on record in ChEMBL document CHEMBL4024770, “Augmentation of Anticancer Drug Efficacy in Murine Hepatocellular Carcinoma Cells by a Peripherally Acting Competitive N-Methyl-d-aspartate (NMDA) Receptor Antagonist” (J Med Chem, 2017).

Chain of Glutamate NMDA receptor; Grin1/Grin2b (Q00960 whole entry, other chains not shown): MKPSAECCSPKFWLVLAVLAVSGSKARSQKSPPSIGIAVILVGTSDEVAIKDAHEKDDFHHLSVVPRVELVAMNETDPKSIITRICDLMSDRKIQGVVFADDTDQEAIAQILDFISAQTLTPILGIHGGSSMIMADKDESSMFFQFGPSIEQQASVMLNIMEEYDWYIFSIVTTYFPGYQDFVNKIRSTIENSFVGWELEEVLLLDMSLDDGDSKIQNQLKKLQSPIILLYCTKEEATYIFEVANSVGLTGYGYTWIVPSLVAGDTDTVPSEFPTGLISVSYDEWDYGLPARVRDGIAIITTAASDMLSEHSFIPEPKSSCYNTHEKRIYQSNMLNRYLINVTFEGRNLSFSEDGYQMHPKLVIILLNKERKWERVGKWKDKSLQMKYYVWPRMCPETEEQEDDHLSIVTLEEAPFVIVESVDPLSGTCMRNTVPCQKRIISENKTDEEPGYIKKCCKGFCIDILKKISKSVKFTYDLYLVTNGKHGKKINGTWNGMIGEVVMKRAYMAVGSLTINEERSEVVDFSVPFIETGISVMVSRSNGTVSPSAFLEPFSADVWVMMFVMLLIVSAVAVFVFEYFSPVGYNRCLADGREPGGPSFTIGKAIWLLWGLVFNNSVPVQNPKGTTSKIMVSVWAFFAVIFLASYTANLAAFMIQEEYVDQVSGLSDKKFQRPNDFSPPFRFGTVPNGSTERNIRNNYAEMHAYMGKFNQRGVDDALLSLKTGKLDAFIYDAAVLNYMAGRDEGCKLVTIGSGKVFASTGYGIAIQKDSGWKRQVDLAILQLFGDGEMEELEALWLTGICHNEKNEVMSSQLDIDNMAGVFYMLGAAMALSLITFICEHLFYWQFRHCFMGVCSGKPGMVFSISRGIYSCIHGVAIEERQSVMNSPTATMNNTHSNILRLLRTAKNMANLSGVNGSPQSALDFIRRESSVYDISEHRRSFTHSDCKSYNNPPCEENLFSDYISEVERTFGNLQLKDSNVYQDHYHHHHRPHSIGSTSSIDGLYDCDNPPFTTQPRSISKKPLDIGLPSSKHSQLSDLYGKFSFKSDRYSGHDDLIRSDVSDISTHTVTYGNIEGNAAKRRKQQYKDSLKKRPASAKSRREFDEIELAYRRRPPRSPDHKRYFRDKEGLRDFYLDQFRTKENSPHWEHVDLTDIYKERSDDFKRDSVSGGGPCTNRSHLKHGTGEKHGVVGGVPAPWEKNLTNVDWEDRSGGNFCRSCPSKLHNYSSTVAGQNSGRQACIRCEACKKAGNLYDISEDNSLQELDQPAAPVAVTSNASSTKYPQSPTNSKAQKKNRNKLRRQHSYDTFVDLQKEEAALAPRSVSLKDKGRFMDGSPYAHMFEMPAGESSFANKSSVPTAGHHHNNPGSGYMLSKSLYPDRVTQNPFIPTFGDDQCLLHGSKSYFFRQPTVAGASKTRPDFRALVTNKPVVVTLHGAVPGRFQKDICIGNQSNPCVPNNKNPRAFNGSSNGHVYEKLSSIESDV

What is called IC50 is the point on the concentration scale where inhibition reaches its midpoint. As usually defined, the Ki is the equilibrium dissociation constant of an inhibitor or competing ligand from its target. On to `Cl.O=C(O)c1cc([C@H]2CCN[C@@H]2C(=O)O)ccc1Cl`, for which the Activity in data set [1] is 149%; in data set [2] it was “Non-Toxic”; in data set [4], 24%. For the same molecule, in data set [3], the half-inhibitory concentration (IC50) is 29 µM. The Ki in data set [3] is 10 µM.
